# High-throughput results: PubChem, The Scripps Research Institute Molecular Screening Center
# An excerpt weighted towards active compounds, which were near 4.6% of everything screened.
# GPR7 antagonist – human neuropeptides B/W receptor 1 antagonism. GPR7-expressing cells, fluorescence antagonist assay. inhibition, % at 4.4 µM. AID 1861. hit rate 1.1% among 290,000. P48145; in the data active = inhibition above about 16%, passing the limit was not always enough;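 also: cells stimulated with the agonist NPW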
# CHO parental Ca – counter-screen: ATP calcium response change in parental CHO cells; parental CHO-K1, ATP-induced calcium, Fluo-8 fluorescence; inhibition, % at 5.6 µM; hit rate 0.63% among 330,000; AID 463079;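 active = inhibition above that plate's mean sample inhibition plus 3 SD, cut at about 26% in these data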
#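 Assay system – parental CHO cells · Reagent – ATP stimulus · Detection – intracellular calcium via Fluo-8 no-wash fluorescent dye · Evaluation – percent inhibition of ATP-evoked calcium rise, normalized to controls · Controls – ATP wells versus no-ATP DMSO wells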
# OX1R antag-1 – antagonists of human orexin 1 receptor (OX1R); hit rate 1.8% among 330,000; OX1R-expressing cells, FRET antagonist read-out; inhibition, % at 6.6 µM; O43613; in the data active = inhibition mostly above about 38%, no sharp cut-off; inactive = mostly below about 40%
# Target sequence (O43613 whole entry, looked up): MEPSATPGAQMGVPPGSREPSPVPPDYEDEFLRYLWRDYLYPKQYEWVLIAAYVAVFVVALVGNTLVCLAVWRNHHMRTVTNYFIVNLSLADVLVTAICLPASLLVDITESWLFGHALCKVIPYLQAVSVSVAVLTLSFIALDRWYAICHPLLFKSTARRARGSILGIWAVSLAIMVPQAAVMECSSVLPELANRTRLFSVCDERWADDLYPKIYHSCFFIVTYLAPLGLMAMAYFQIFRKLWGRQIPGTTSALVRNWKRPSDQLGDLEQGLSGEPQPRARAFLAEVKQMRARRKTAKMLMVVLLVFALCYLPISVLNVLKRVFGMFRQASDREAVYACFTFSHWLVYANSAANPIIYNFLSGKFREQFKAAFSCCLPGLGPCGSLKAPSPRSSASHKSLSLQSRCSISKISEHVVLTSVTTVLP
# TAAR1 antag – human TAAR1 antagonism | hit rate 1.5% among 360,000 | CHO RD-HGA16 TAAR1, Fluo-8 calcium fluorescence, antagonist | Q96RJ0 | inhibition, % at 3 µM;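 active = inhibition above a per-plate cutoff, the mean inhibition of test compounds on that plate plus 3 SD, cut at about 49% in these data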
#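 Test system – hTAAR1-expressing CHO RD-HGA16 cells, Gα16-coupled · Also added – β-PEA at EC80 concentration, post-compound challenge · Compound – 3 µM, single point · Incubation – dye loading 75 min at 37 °C, then 30 min room temperature · Measured by – Fluo-8 intracellular calcium dye fluorescence, real-time kinetic reads · Benchmarks – vehicle and agonist controls · Replicates – singlicate, one well per test compound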
# TAAR1 agonist – human TAAR1 agonism | CHO RD-HGA16 TAAR1, Fluo-8 calcium fluorescence; vehicle wells 0%, saturating PEA agonist 100% | activation, % at 3 µM | hit rate 0.99% among 360,000 | Q96RJ0;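 active = activation above the mean activation of all test compounds in the run plus 3 SD, cut at about 38% in these data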
#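 Test system: RD-HGA16 (CHO) cells co-expressing Gα16 and hTAAR1 | Doses: Single dose, 3 µM | Schedule: 17-24 h seeding, 75 min 37 °C dye, 30 min RT | Evaluation: % activation from peak over basal fluorescence ratio, DMSO-to-PEA scaled | Technique: Kinetic Fluo-8 calcium fluorescence | Benchmarks: Low control DMSO, high control PEA (EC100)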
# OX1R antag-2 – blocks the human orexin 1 receptor. inhibition, % at 5 µM. O43613. hit rate 0.43% among 330,000. CHO/OX1R cells, Fluo-8 calcium fluorescence, orexin A. AID 434989;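 active = inhibition above its plate's threshold, mean inhibition of all tested compounds on the plate plus 3 SD, cut at about 37% in these data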
# Hits are given with their value; 0 = inactive; - = no result given.
SMILES,GPR7 antagonist,CHO parental Ca,OX1R antag-1,TAAR1 antag,TAAR1 agonist,OX1R antag-2
O=C(NCc1cccnc1)c1cccn2c(=O)c3sccc3nc12,0,0,61.5,0,0,0
COc1ccccc1CNC(=O)c1c(N)n(CCCN2CCOCC2)c2nc3ccccc3nc12,0,-,-,0,0,-
Cc1ccc(CONC(=O)c2cccc([N+](=O)[O-])c2)cc1,-,0,0,0,0,0
COc1ccc(NS(=O)(=O)c2ccc(-c3cnc(C4CC4)o3)cc2)cc1OC,0,55,0,0,0,0
O=C(CN1C(=O)c2ccc([N+](=O)[O-])cc2C1=O)NC1CCCCCC1,-,0,65,0,0,0
CCc1nc2c(OCc3cccc(OC)c3)cccn2c1N(C)C(=O)c1ccccc1F,-,-,-,0,0,-
CCOC(=O)N1CCN(c2cc(NCCO)c([N+](=O)[O-])c3nonc23)CC1,0,0,0,0,0,0
COc1cccc(NC(=O)Cn2nnc(C(=O)Nc3ccccc3)c2N)c1,0,0,0,0,0,0
O=C(Cn1cc(C(F)(F)F)ccc1=O)N1CCc2ccccc21,-,0,0,0,0,0
COCCn1cnnc1SCC(=O)Nc1cccc(S(=O)(=O)N2CCCCCC2)c1,20,0,0,0,0,0
O=C1c2ccccc2-n2c1nc1ccccc1c2=O,0,0,54,0,0,0
O=C1CCc2cc(S(=O)(=O)NCc3ccccc3Cl)cc3c2N1CC3,-,0,0,0,0,0
CC(C)(C)C(=O)N1CCn2c1nc1ccccc12,0,0,0,0,0,0
CC(C)C(NS(=O)(=O)c1cccc2nsnc12)C(=O)Nc1nccs1 (stereo unspecified),0,0,0,0,0,0
CCOc1ccccc1N1CCN(C(=O)CSc2ccc3c(c2)OCCO3)CC1,-,0,0,51,0,0
Cc1ccnc(NS(=O)(=O)c2cccc3nsnc23)c1,0,0,127,0,0,0
COc1cc(/C=C(/C#N)c2nc3ccccc3[nH]2)ccc1OCc1ccc(C(=O)O)o1,0,0,0,0,0,0
Cn1c(N)c(C(=O)COC(=O)c2ccccc2C(=O)c2ccc(Cl)c([N+](=O)[O-])c2)c(=O)n(C)c1=O,-,0,35.5,-,-,0
CC(=O)N1CCc2cc(S(=O)(=O)NCCCN3CCCCC3)ccc21,0,0,0,0,0,0
COc1cc(CCc2ccccc2)c(C(=O)O)c(O)c1C/C=C(/C)CCC=C(C)C,-,46,0,53,0,0
O=C(NCCC(=O)N1CCN(c2ccccn2)CC1)c1ccc([N+](=O)[O-])cc1,-,0,35,0,0,0
CCN=C1SC(C(=O)Nc2cccc(Cl)c2)CC(=O)N1CC (stereo unspecified),0,0,0,58,0,0
O=C(COc1ccccc1F)Nc1ccc(S(=O)(=O)N2CCCC2)cc1,-,0,0,0,0,0
Clc1cccc(CNCCCSc2ncccn2)c1,0,0,0,0,0,0
Cc1ncc(CO)c(/C=N/NC(=O)c2cc3c(s2)CCCC3)c1O,0,0,50,0,0,0
SMILES,GPR7 antagonist,CHO parental Ca,OX1R antag-1,TAAR1 antag,TAAR1 agonist,OX1R antag-2
O=C(NC(C(=O)N1CCCC1C(=O)NC1CCCC1)c1ccccc1)c1cccs1 (stereo unspecified),-,-,-,0,0,-
COc1ccc(N(CC(=O)Nc2ccc(S(=O)(=O)N3CCOCC3)cc2)S(=O)(=O)c2ccc(F)cc2)cc1,0,0,0,51,0,0
O=[N+]([O-])c1sccc1CS(=O)(=O)c1ccccc1,0,0,51.5,0,0,0
CCCC[n+]1c2ccccc2cc2ccccc21,0,0,48,0,0,0
O=S(=O)(NCc1ccccc1)c1ccc(-c2cnc(C3CC3)o2)cc1,0,0,0,0,0,0
Cc1ccnc(NC(=O)c2ccccc2[N+](=O)[O-])c1,0,0,0,0,0,0
NC(CCc1ccccc1)c1csc(Nc2ccc(C(=O)c3ccccc3)cc2)n1 (stereo unspecified),-,-,-,0,40.8,-
CN(C)CCCNC(=S)NCC(c1ccc(Cl)cc1Cl)c1c[nH]c2ccccc12 (stereo unspecified),75,43,0,0,0,39
